Experiment [1] concerns the target T1, Alpha-1A adrenergic receptor (Rattus norvegicus, UniProt P43140).
T1 sequence (P43140 whole entry): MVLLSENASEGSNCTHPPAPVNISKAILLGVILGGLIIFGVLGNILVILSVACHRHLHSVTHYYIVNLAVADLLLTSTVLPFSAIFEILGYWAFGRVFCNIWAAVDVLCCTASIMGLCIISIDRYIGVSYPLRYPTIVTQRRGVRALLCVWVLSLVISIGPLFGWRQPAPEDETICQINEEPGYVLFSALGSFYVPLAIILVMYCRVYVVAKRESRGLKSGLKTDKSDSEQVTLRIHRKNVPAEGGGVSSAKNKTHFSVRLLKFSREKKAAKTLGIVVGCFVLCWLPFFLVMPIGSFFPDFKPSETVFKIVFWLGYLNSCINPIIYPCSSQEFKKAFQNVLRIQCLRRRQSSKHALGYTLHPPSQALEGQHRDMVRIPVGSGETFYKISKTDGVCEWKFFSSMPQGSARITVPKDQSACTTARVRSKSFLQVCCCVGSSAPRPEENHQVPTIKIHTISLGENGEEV
The experiment is described as follows: Antagonist affinity [non competitive (irreversible)] at alpha-1A-adrenoceptors on isolated prostatic Vas deferens from rat. Type of experiment: functional. An outline of the steps:
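Rat vas deferens prostatic portion, equilibrated 60 min with washes every 15 min, primed twice with 10 µM noradrenaline, then a basal noradrenaline concentration-response curve (solutions with 0.05% Na₂S₂O₅). Antagonist 30 min, then 30 min washing, then a new curve. Maximal-response decrease expressed as % of control; IC50 read graphically from % inhibition vs log molar concentration, given as pIC50 ± SE.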

The target of experiment [2] is T2, Alpha-1B adrenergic receptor (Rattus norvegicus, UniProt P15823).
T2 sequence (P15823 whole entry): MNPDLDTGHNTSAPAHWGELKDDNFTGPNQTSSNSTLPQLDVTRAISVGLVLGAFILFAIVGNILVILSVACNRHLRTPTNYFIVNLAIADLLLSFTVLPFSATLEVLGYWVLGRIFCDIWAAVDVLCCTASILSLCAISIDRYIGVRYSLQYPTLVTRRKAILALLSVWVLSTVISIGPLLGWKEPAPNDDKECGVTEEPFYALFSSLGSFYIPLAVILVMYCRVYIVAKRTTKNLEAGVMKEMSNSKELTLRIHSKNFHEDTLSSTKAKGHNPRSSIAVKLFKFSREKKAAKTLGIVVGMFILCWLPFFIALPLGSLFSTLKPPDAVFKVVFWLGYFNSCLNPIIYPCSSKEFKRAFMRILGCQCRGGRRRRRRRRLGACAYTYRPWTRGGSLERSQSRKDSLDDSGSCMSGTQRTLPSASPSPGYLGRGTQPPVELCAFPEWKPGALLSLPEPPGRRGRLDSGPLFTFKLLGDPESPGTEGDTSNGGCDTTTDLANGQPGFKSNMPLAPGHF
As to the kind of experiment: Antagonist affinity [non competitive (irreversible)] at alpha-1B-adrenoceptors on isolated spleen from rat. In kind it is functional, tissue-based. An outline of the steps: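 Isolated rat spleen contracted by (-)-phenylephrine, measured isometrically. Cumulative curves run at 30 min intervals, the second taken as control. Antagonist incubated 30 min, washed 30 min, then a new curve. Loss of maximal response expressed as % of control; IC50 estimated from % inhibition vs log molar concentration plots, reported as pIC50 ± SE of n experiments.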

For experiment [3], the target named is T3, Alpha-1B adrenergic receptor (Rattus norvegicus) (UniProt P15823).
T3 sequence (whole entry): T2 sequence (P15823 whole entry)
The settings on record: Spleen.

Experiment [4] concerns the target T4, Alpha-1A adrenergic receptor (Rattus norvegicus) (UniProt P43140).
T4 sequence (whole entry): T1 sequence (P43140 whole entry)

Experiment [5] concerns the target T5, Alpha-1D adrenergic receptor (Rattus norvegicus) (UniProt P23944).
T5 sequence (whole entry): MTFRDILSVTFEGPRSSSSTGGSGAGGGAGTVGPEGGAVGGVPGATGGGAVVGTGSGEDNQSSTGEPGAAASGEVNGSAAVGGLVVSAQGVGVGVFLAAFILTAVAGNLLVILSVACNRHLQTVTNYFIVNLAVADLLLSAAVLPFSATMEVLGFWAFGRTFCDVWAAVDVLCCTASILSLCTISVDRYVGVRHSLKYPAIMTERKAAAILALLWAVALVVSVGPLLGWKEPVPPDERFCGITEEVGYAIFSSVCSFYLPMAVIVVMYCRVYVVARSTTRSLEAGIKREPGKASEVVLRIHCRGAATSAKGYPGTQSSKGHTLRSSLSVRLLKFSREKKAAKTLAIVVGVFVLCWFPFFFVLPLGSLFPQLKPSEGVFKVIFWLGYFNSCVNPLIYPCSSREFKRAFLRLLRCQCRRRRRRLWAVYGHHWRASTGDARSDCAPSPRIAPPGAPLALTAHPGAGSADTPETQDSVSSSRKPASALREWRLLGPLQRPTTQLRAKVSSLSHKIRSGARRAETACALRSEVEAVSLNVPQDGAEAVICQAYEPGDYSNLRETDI
The settings on record: Thoracic aorta.

Each structure is given as a SMILES string.

With `COc1cc2nc(N(C)CCCCCCN(C)C(=O)c3ccc(CNCCCCCCNCCSSCCNCCCCCCNCc4ccc(C(=O)N(C)CCCCCCN(C)c5nc(N)c6cc(OC)c(OC)cc6n5)cc4)cc3)nc(N)c2cc1OC`, the values for the IC50 in experiment [1] and in experiment [2] were 4.68 µM and 2.14 µM, respectively.

Take `COc1cc2nc(N3CCN(C(=O)c4cccc(C(F)(F)F)c4)CC3)nc(N)c2cc1OC`: the values for the pKb in experiment [3], in experiment [4] and in experiment [5] were 7.16, 7.49 and 8.38, respectively.

On to `COc1cccc(C(=O)N2CCN(c3nc(N)c4cc(OC)c(OC)cc4n3)CC2)c1`, for which the values for the pKb in experiment [3], in experiment [4] and in experiment [5] were 7.84, 7.87 and 7.46, respectively.

`COc1cc2nc(N3CCN(C(=O)c4cccc(CNCCCCCCNCCSSCCNCCCCCCNCc5cccc(C(=O)N6CCN(c7nc(N)c8cc(OC)c(OC)cc8n7)CC6)c5)c4)CC3)nc(N)c2cc1OC`: the results for the IC50 in experiment [1] and in experiment [2] were 3.89 µM and 55 µM, respectively.

Turning to `COc1cc2nc(N3CCN(C(=O)c4ccc(C(F)(F)F)cc4)CC3)nc(N)c2cc1OC`, the pKb is 7.45 in experiment [3], 7.43 in experiment [4] and 8.31 in experiment [5].

In the case of `COc1cc2nc(N3CCN(C(=O)c4ccccc4)CC3)nc(N)c2cc1OC`, the negative logarithm of the Kb (pKb) amounted to 7.44 in experiment [3], 7.66 in experiment [4] and 8.86 in experiment [5].

For `COc1ccc(C(=O)N2CCN(c3nc(N)c4cc(OC)c(OC)cc4n3)CC2)cc1`, the figures for the pKb in experiment [3], in experiment [4] and in experiment [5] were 7.74, 8.46 and 8.98, respectively.

With `COc1cc2nc(N(C)CCCCCCN(C)C(=O)c3cccc(CNCCCCCCNCCCCCCNCCCCCCNCc4cccc(C(=O)N(C)CCCCCCN(C)c5nc(N)c6cc(OC)c(OC)cc6n5)c4)c3)nc(N)c2cc1OC`, the pKb is 7.41 in experiment [3], 8.48 in experiment [4] and 9.3 in experiment [5].

With `COc1cc2nc(N3CCN(C(=O)c4ccccc4CNCCCCCCNCCSSCCNCCCCCCNCc4ccccc4C(=O)N4CCN(c5nc(N)c6cc(OC)c(OC)cc6n5)CC4)CC3)nc(N)c2cc1OC`, the values for the IC50 in experiment [1] and in experiment [2] were 5.01 µM and 5.13 µM, respectively.

Take `COc1cc2nc(N3CCN(C(=O)c4ccccc4C)CC3)nc(N)c2cc1OC`: the pKb stood at 7.33 in experiment [3], 6.97 in experiment [4] and 7.99 in experiment [5].

Turning to `COc1cc2nc(N3CCN(C(=O)c4ccccc4CNCCCCCCNCCCCCCNCCCCCCNCc4ccccc4C(=O)N4CCN(c5nc(N)c6cc(OC)c(OC)cc6n5)CC4)CC3)nc(N)c2cc1OC`, the pKb in experiment [3] was 6.8; in experiment [4] it was 7.74; in experiment [5], 7.94.

As for `COc1cc2nc(N(C)CCCCCCN(C)C(=O)c3ccc(CNCCCCCCNCCCCCCNCCCCCCNCc4ccc(C(=O)N(C)CCCCCCN(C)c5nc(N)c6cc(OC)c(OC)cc6n5)cc4)cc3)nc(N)c2cc1OC`, the values for the pKb in experiment [3], in experiment [4] and in experiment [5] were 7.56, 8.53 and 7.9, respectively.

On to `COc1cc2nc(N3CCN(C(=O)c4ccc(CNCCCCCCNCCCCCCNCCCCCCNCc5ccc(C(=O)N6CCN(c7nc(N)c8cc(OC)c(OC)cc8n7)CC6)cc5)cc4)CC3)nc(N)c2cc1OC`, for which the pKb came to 7.16 in experiment [3], 6.97 in experiment [4] and 7.47 in experiment [5].

On to `COc1cc2nc(N3CCN(C(=O)c4ccccc4C=O)CC3)nc(N)c2cc1OC`, for which the pKb in experiment [3] worked out at 6.5; in experiment [4], 6.94; in experiment [5], 7.56.

As for `COc1cc2nc(N3CCN(C(=O)c4ccccc4OC)CC3)nc(N)c2cc1OC`, the pKb stood at 6.77 in experiment [3], 7.34 in experiment [4] and 7.76 in experiment [5].

For `COc1cc2nc(N3CCN(C(=O)c4cccc(C)c4)CC3)nc(N)c2cc1OC`, the pKb in experiment [3] came to 8.12; in experiment [4], 8.49; in experiment [5], 9.12.

In the case of `COc1cc2nc(N3CCN(C(=O)c4cccc(C=O)c4)CC3)nc(N)c2cc1OC`, the pKb came to 6.92 in experiment [3], 7.79 in experiment [4] and 8.07 in experiment [5].

As for `COc1cc2nc(N(C)CCCCCCN(C)C(=O)c3cccc(CNCCCCCCNCCSSCCNCCCCCCNCc4cccc(C(=O)N(C)CCCCCCN(C)c5nc(N)c6cc(OC)c(OC)cc6n5)c4)c3)nc(N)c2cc1OC`, the figures for the concentration for half-maximal inhibition (IC50) in experiment [1] and in experiment [2] were 0.0457 µM and 1.74 µM, respectively.

As to `COc1cc2nc(N3CCN(C(=O)c4ccc(CNCCCCCCNCCSSCCNCCCCCCNCc5ccc(C(=O)N6CCN(c7nc(N)c8cc(OC)c(OC)cc8n7)CC6)cc5)cc4)CC3)nc(N)c2cc1OC`, the IC50 in experiment [1] is 2 µM; in experiment [2], 41.7 µM.

As to `COc1cc2nc(N3CCN(C(=O)c4cccc(CNCCCCCCNCCCCCCNCCCCCCNCc5cccc(C(=O)N6CCN(c7nc(N)c8cc(OC)c(OC)cc8n7)CC6)c5)c4)CC3)nc(N)c2cc1OC`, the pKb in experiment [3] is 6.5; in experiment [4], 7.29; in experiment [5], 7.43.

Take `COc1cc2nc(N3CCN(C(=O)c4ccc(C=O)cc4)CC3)nc(N)c2cc1OC`: the pKb stood at 6.95 in experiment [3], 7.59 in experiment [4] and 8.38 in experiment [5].

Consider `COc1cc2nc(N3CCN(C(=O)c4ccccc4C(F)(F)F)CC3)nc(N)c2cc1OC`, for which the values for the pKb in experiment [3], in experiment [4] and in experiment [5] were 6.55, 6.43 and 8.31, respectively.

With `COc1cc2nc(N(C)CCCCCCN(C)C(=O)c3ccccc3CNCCCCCCNCCCCCCNCCCCCCNCc3ccccc3C(=O)N(C)CCCCCCN(C)c3nc(N)c4cc(OC)c(OC)cc4n3)nc(N)c2cc1OC`, the results for the pKb in experiment [3], in experiment [4] and in experiment [5] were 7.22, 8.17 and 8.47, respectively.

Regarding `COc1cc2nc(N3CCN(C(=O)c4ccco4)CC3)nc(N)c2cc1OC`, the pKb in experiment [4] was found to be 8.99; in experiment [5], 9.71.

Turning to `COc1cc2nc(N3CCN(C(=O)c4ccc(C)cc4)CC3)nc(N)c2cc1OC`, the pKb in experiment [3] turned out to be 7.67; in experiment [4] it was 7.96; in experiment [5] it was 8.91.

Regarding `COc1cc2nc(N(C)CCCCCCN(C)C(=O)c3ccccc3CNCCCCCCNCCSSCCNCCCCCCNCc3ccccc3C(=O)N(C)CCCCCCN(C)c3nc(N)c4cc(OC)c(OC)cc4n3)nc(N)c2cc1OC`, the IC50 in experiment [1] and in experiment [2] was 1.86 µM throughout.

By IC50 is commonly meant the concentration that inhibits the measured activity by half. As usually defined, the pKb is the Kb on a negative log10 scale, so that one unit is a factor of ten. Read a high pKb as a small Kb.

(Values after ChEMBL document CHEMBL1134835, “Analogues of prazosin that bear a benextramine-related polyamine backbone exhibit different antagonism toward alpha1-adrenoreceptor subtypes” (J Med Chem, 2001).)
